A value given as a limit tells only on which side of the number the result lay.

Data on 35 molecules can be found in ChEMBL document CHEMBL1154615, “Hydroxamates: relationships between structure and plasma stability” (J Med Chem, 2009).

The nature of series [1]: Half life in po dosed rat. The format is ADME, organism-based. To be noted: in vivo.
Series [2] can be described thus: Stability in potassium phosphate buffer at pH 7.4. The format is physicochemical.
Series [3] can be described thus: (§1) Metabolic stability in Sprague-Dawley rat plasma at 10 uM by LC-MS/MS analysis. The format is ADME, cell-free. Particulars: Sprague-Dawley. A digest of the protocol: (§2)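 Pooled mixed-gender Sprague Dawley lithium-heparin rat plasma, 80 µL per time point in duplicate. Plasma is pre-incubated 5 min at 37 °C, then 30 min with 2 mM PMSF (final) where applied. Compound is added to 10 µM final in 1% DMSO. Quantified by LC-MSMS (MRM or SIM) against an internal standard with a per-compound calibration curve. Result is reported as t1/2.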

Series [4] in a line: Stability in phosphate buffer saline at pH 7.4. The format is physicochemical.
The species named for a further series is Homo sapiens. The series is described as follows: Metabolic stability in human plasma by LC-MS/MS analysis.
Series [5] in a line: Half life in rat at 100 mg/kg, po. The format is ADME, organism-based. Set-up: dose 100 mg/kg, route oral. To be noted: in vivo.
The test system of series [6] is Plasma. The description is as §1. In kind it is ADME, cell-free. Particulars: 10 µM. The gist of the method:
as §2

Series [7] can be described thus: (§3) Metabolic stability in Sprague-Dawley rat plasma at 10 uM by LC-MS/MS analysis in presence of esterase inhibitor PMSF. In kind it is ADME, cell-free. To be noted: Sprague-Dawley, with PMSF (esterase inhibitor). The gist of the method: as §2
The subject of series [8] is Plasma. The description is as §3. The format is ADME, cell-free. Particulars: 10 µM. The gist of the method:
as §2

The nature of series [9]: Half life in rat at 100 mg/kg, iv. In kind it is ADME, organism-based. More on the design: dose 100 mg/kg, route intravenous. To be noted: in vivo.

Take `O=C(NO)C1(S(=O)(=O)c2ccc(Oc3ccc(Cl)cc3)cc2)CCNCC1`: the half-life in series [1] was 1.8 h.

Regarding `O=C(NO)/C(=C/c1ccccc1)C(=O)NCc1ccc(F)cc1`, in [2], the Stability entry is “Stable”. This molecule had a half-life at 10 µM in [3] of 4.1 h. Moreover, the half-life (in series [4]; in the series listed under Homo sapiens) was > 24 h in each case.

As for `CC(C)(C)OC(=O)N[C@H](Cc1ccccc1)C(=O)NO`, the Stability entry in series [2] is reported as “Stable”. Moreover, the half-life at 10 µM in [3] was < 1 h.

Regarding `O=C(NO)c1ccccc1` [BENZOHYDROXAMATE], in series [2], the Stability entry is “Stable”. Besides, the half-life at 10 µM in series [3] is > 24 h.

Turning to `CC(C)Cc1ccc(CC(=O)N(C)O)cc1`, the half-life in series [5] is < 0.3 h.

With `O=C(CCc1ccccc1)NO`, the Stability entry in series [2] is “Stable”. The same molecule gave a half-life at 10 µM in [3] of 1.5 h.

The molecule `CC(C)Cc1ccc(C(=O)N(C)O)cc1` showed a half-life in series [5] of 0.3 h.

Consider `O=C(CCCc1ccccc1)NO` [PHENYLBUTYRYLHYDROXAMIC ACID], for which the Stability result in series [2] is on record as “Stable”. In addition, the t1/2 in the series on Plasma [6] stood at 2 h.

In series [5], `CC(C)Cc1ccc(C(C)C(=O)NO)cc1` (centres undefined) [IBUPROXAM] showed a half-life of 0.3 h.

Consider `CC(C(=O)NO)C(=O)NCc1ccc(F)cc1` (centres undefined), for which, in [2], the Stability entry is recorded as “Stable”. Moreover, the half-life at 10 µM in [3] was 33 h.

Regarding `O=C(CCOc1ccccc1)NO`, the Stability result in series [2] is listed as “Stable”. The half-life at 10 µM in series [3] is 1.4 h.

In series [1], `CN1CCC(C(=O)NO)(S(=O)(=O)c2ccc(Oc3ccc(Cl)cc3)cc2)CC1` gave a half-life of 1.25 h.

For the molecule `O=C(NO)C1(C(=O)NCc2ccc(F)cc2)CC1`, in series [2], the Stability entry was “Stable”. Besides, the half-life at 10 µM in [3] is 22.3 h.

As to `O=C(CC(=O)NCc1ccc(F)cc1)NO`, the Stability entry in series [2] is recorded as “Stable”. The half-life at 10 µM in series [3] was 10.5 h.

`CCOC(=O)[C@H](CCc1ccccc1)N[C@@H](C)C(=O)N1CCC[C@H]1C(=O)O`: the half-life at 10 µM was 0.05 h in [3] and > 24 h in series [7].

On to `O=C(NO)C(Cc1ccccc1)C(=O)NCc1ccc(F)cc1` (centres undefined), for which, in series [2], the Stability result is recorded as “Stable”. Moreover, the half-life at 10 µM in series [3] was 0.8 h. In the series with Plasma [8], the t1/2 was determined as 15 h. The half-life (in series [4]; in the series filed under Homo sapiens) was > 24 h throughout.

As to `CC(=O)N1CCC(C(=O)NO)(S(=O)(=O)c2ccc(Oc3ccc(Cl)cc3)cc2)CC1`, the half-life in series [1] was 0.86 h.

As for `O=C(NO)c1ccc(C#CC2CC2)cc1`, in [2], the Stability result was “Stable”. The molecule further showed a half-life at 10 µM in series [3] of 4 h.

Molecule `O=C(NO)C1(S(=O)(=O)c2ccc(Oc3ccc(Cl)cc3)cc2)CCN(C2CC2)CC1` gave a half-life in series [1] of 0.74 h.

In the case of `CC(C)Cc1ccc(CCC(=O)N(C)O)cc1`, the half-life in [5] was < 0.3 h.

As for `CN(O)C(=O)C(Cc1ccccc1)C(=O)NCc1ccc(F)cc1` (centres undefined), in [2], the Stability result is “Stable”. In series [3], this molecule had a half-life at 10 µM of 0.5 h.

Turning to `O=C(COc1ccccc1)NO`, in series [2], the Stability entry is reported as “Stable”. Further, the half-life at 10 µM in series [3] is 3 h.

For `CC(C)Cc1ccc(C(C)C(=O)N(C)O)cc1` (centres undefined), the half-life in [5] was > 0.3 h.

`CCN1CCC(C(=O)NO)(S(=O)(=O)c2ccc(Oc3ccc(Cl)cc3)cc2)CC1` gave a half-life in series [1] of 1.19 h.

In series [9], `CN(O)C(=O)/C=C/c1ccc2ccccc2c1` had a half-life of 6 min.

Regarding `O=C(Cc1ccccc1)NO` [PHENYLACETOHYDROXAMIC ACID], the Stability entry in [2] is “Stable”. Moreover, the half-life at 10 µM in series [3] was > 24 h.

As to `O=C(Cc1ccc(F)cc1)NC(Cc1ccccc1)C(=O)NO` (centres undefined), in series [2], the Stability result is recorded as “Stable”. For the same molecule, the half-life at 10 µM in series [3] is 1.3 h.

For `O=C(/C=C/c1ccccc1)NO`, the Stability result in series [2] is “Stable”. Further, in series [3], the half-life at 10 µM is 6.2 h.

Take `O=C(NO)/C(=C\c1ccccc1)C(=O)NCc1ccc(F)cc1`: the Stability entry in series [2] was “Stable”. In series [3], the half-life at 10 µM is 22 h. For the same molecule, the half-life (in series [4]; in the series filed under Homo sapiens) was > 24 h each time.

As to `O=C(NCc1ccc(F)cc1)c1cc2ccccc2n(O)c1=O`, in series [2], the Stability result is recorded as “Stable”. In addition, the half-life at 10 µM in [3] was > 48 h.

Turning to `CC(Cc1ccccc1)(C(=O)NO)C(=O)NCc1ccc(F)cc1` (centres undefined), the Stability entry in series [2] is reported as “Stable”. Further, in series [3], the half-life at 10 µM turned out to be 3 h.

`CC(C)Cc1ccc(/C=C/C(=O)N(C)O)cc1`: the half-life in series [5] is < 0.3 h.

Turning to `O=C(CCCCCCC(=O)Nc1ccccc1)NO` [VORINOSTAT], in [3], the half-life at 10 µM is 9.7 h.

Turning to `CC(C)(C(=O)NO)C(=O)NCc1ccc(F)cc1`, the Stability entry in series [2] was “Stable”. The same molecule gave a half-life at 10 µM in series [3] of 19.9 h.

On to `CC1(C)ON=C(C(Cc2ccccc2)C(=O)NCc2ccc(F)cc2)O1` (centres undefined), for which, in series [2], the Stability entry is “Stable”. Also, in series [3], the half-life at 10 µM is 1 h.

The term half-life denotes how long it takes for the measured level to halve.
